Compound activity: PubChem, Johns Hopkins Ion Channel Center
KCNQ1 act – potentiators or activators of human KCNQ1 potassium channel. B-score at 10 µM. 310,000 tested, 0.35% active. CHO-K1 KCNQ1, thallium flux FluxOR fluorescence; active compounds read high. AID 2648. P51787;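 active = fluorescence ratio B-score, a plate-corrected score, at least three library SD, with initial intensity B-score within 5 SD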
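Assay system: CHO-K1 cells stably expressing KCNQ1. Medium: assay buffer for compound exposure, DMSO matched across wells. Timing: 37 °C overnight plating, 90-min dark dye load, 20-min compound pretreatment. Signal: kinetic FluxOR fluorescence, 10 s baseline plus 110 s post-stimulus.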
KCNK3 inh – human KCNK3 channel inhibition, primary screen | 340,000 tested, 0.84% active | O14649 | CHO-KCNK3 thallium flux, FluxOR fluorescence; active compounds read low | B-score at 10 µM;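 active = B-score under library mean minus 4 SD, starting fluorescence ratio at most library mean plus 5 SD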;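 also: more negative B-score means stronger inhibition of thallium flux through KCNK3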
Target sequence (O14649 whole entry, looked up): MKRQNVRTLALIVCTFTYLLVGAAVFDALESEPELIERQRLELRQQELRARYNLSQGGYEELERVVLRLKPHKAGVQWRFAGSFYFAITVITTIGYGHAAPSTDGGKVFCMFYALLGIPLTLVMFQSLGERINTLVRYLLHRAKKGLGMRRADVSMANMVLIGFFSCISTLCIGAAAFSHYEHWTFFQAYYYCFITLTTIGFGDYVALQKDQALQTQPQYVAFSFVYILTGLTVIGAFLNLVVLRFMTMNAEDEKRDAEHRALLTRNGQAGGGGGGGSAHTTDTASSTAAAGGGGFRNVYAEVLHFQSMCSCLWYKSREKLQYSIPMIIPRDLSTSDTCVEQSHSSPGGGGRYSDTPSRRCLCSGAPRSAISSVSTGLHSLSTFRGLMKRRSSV
KCNK9 inh – human KCNK9 channel inhibition. Q9NPC2. HEK293 KCNK9, FluxOR thallium flux fluorescence; active compounds read low. B-score at 10 µM. 310,000 tested, 1.2% active. AID 488922;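 active = ratio B-score over 3 SD below the library mean, with starting fluorescence within 5 SD of its mean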;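 also: negative B-score means less thallium flux so channel inhibition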
Target sequence (Q9NPC2 whole entry, looked up): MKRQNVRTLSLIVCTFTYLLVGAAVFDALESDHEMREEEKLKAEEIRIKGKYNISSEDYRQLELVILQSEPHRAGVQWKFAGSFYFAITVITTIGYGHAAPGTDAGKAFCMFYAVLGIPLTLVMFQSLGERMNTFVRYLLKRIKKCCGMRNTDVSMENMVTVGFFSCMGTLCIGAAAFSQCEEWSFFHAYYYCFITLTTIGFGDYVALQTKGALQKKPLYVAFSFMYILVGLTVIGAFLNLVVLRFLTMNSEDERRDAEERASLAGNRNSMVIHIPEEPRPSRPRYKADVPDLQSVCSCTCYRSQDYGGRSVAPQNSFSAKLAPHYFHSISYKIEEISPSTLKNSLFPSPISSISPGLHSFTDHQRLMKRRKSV
KCNQ1 block – human KCNQ1 channel inhibition | P51787 | CHO-K1 KCNQ1, FluxOR thallium flux fluorescence; active compounds read high | B-score at 10 µM | 310,000 tested, 1.3% active;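 active = compounds whose thallium flux B-score, printed positive for inhibition, exceeds three library SD while starting fluorescence stays within three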;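 also: channel opened by potassium depolarization with thallium stimulus after 20 min compound exposure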
hERG rescue – hERG (human) protection from proarrhythmic block; Q12809; CHO-hERG, FluxOR thallium flux, dofetilide IC70 present; activation (rescue from dofetilide block), less the hit threshold, % at 10 µM; 310,000 tested, 0.51% active; AID 1511;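 active = activation above the mean of controls blocked by dofetilide plus 5 SD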;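 also: thallium influx through hERG after potassium depolarization seen as dye fluorescence rise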
Kir21 block – inhibitors of mouse Kir2.1 inward-rectifier potassium channel. HEK293-Kir2.1, FluxOR thallium flux fluorescence; active compounds read low. B-score at 10 µM. 310,000 tested, 0.85% active. AID 1672;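 active = fluorescence ratio B-score at or below minus 3 SD of library scores, with starting-brightness B-score within 2 SD, cut at about -4.2 in these data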;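 also: channel flux triggered by added potassium and thallium sulfate stimulus; B-score of peak minus minimum fluorescence over baseline after thallium stimulus; more negative B-score means stronger Kir2.1 block with less thallium influx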
KCNK9 inh conf – human KCNK9 inhibitor confirmation. HEK293 KCNK9 cells, FluxOR thallium flux fluorescence. 4,900 tested, 43% active. shares compounds with KCNK9 inh. inhibition, % at 10 µM. AID 492992;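 active = thallium signal inhibited by more than 5 SD of the compound-free buffer control wells, on both duplicate plates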
Kir21 sel – mouse Kir2.1 off-target activity of KCNK9 modulators; inhibition, % at 10 µM; 4,900 tested, 4% active; Kir2.1 cells, FluxOR thallium flux fluorescence; shares compounds with KCNK9 inh; AID 492993;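 active = thallium signal drop more than 5 SD beyond the mean of the no-compound control wells, seen in both duplicate plates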;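 also: signal is fluorescence rise after thallium addition divided by baseline fluorescence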
KCNK9 uninduced – non-induced cell nonspecific activity of KCNK9 modulators; AID 492997; 4,900 tested, 40% active; non-induced KCNK9-HEK293, FluxOR thallium flux; shares compounds with KCNK9 inh; inhibition, % at 10 µM;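 active = thallium signal drop beyond 5 SD of the untreated control mean, on both duplicate plates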
Large screens that a line does not name were inactive (follow-up assays come after a bar, where shown). Rows were chosen to be rich in hits. Some 3.8% of all compounds tested hit in one or more screens of this group.

CC(=O)Nc1ccc(OS(=O)(=O)c2ccc([N+](=O)[O-])cc2)cc1	none
COc1cc(CC(=O)N(c2ccccc2)c2nc(C)cs2)cc(OC)c1OC	none
O=C(COC(=O)c1ccc(S(=O)(=O)N2CCCC2)cc1)Nc1ccccc1	none (no result: KCNQ1 act, KCNK9 inh, KCNQ1 block, hERG rescue, Kir21 block)
COc1ccc(/C=C2/Sc3ccc(C(=O)NCCCN4CCOCC4)cc3NC2=O)cc1OC	none
Cc1cc(=O)[nH]c2c(C)cc(S(=O)(=O)Nc3ccc(O)cc3)cc12	none
CCn1cc(C(=O)N[C@@H](C)C(=O)NCCCn2ccnc2)c(=O)c2cc3c(cc21)OCO3	none
Cc1ccc(NC(=O)c2cccc3c2C(=O)N(C2CCCCC2)C3)c(Cl)c1	KCNK9 inh -18 | KCNK9 inh conf 55.5% | Kir21 sel inactive | KCNK9 uninduced 43.5%
O=C(Nc1cccc(-c2csc(Nc3ccccc3)n2)c1)c1ccccc1	none | KCNK9 inh conf inactive | Kir21 sel inactive | KCNK9 uninduced inactive
CCCCN(C(=O)CC1OC(=O)c2ccccc21)c1c(N)n(CCCC)c(=O)[nH]c1=O (stereo not given)	none
Cc1nc(NCCc2ccccc2)c2nnn(Cc3ccccc3Cl)c2n1	none
COC(=O)c1sc(-c2ccc(C(C)(C)C)cc2)cc1NC(=O)c1ccccc1C(=O)O	none | KCNK9 inh conf inactive | Kir21 sel inactive | KCNK9 uninduced inactive
Cc1cccn2c(=O)c3cc(C#N)c(=NC(=O)c4ccco4)n(Cc4ccco4)c3nc12	none
CCCCN(Cc1ccccc1)S(=O)(=O)c1cc(Br)cc2c1N(C(C)=O)C(C)C2 (stereo not given)	KCNK9 inh -15 | KCNK9 inh conf inactive | Kir21 sel inactive | KCNK9 uninduced 54%
COC(=O)CNC(c1ccccc1)c1cc(Br)ccc1NC(=O)CNC(=O)OCc1ccccc1 (stereo not given)	KCNK9 inh -15 | KCNK9 inh conf 64% | Kir21 sel inactive | KCNK9 uninduced 32%
COc1ccc(CN2CCCC(C(=O)c3cccc(OC(C)C)c3)C2)cc1Cn1cccn1 (stereo not given)	none | KCNK9 inh conf inactive | Kir21 sel inactive | KCNK9 uninduced inactive
CC/C(C)=N/NS(=O)(=O)c1ccc(C)c([N+](=O)[O-])c1	none
CC(C)CNc1nc(Oc2ccc(=O)[nH]n2)nc(N2CCOCC2)n1	none
C=CCn1cnc2scc(-c3ccc(C)c(C)c3)c2c1=O	none | KCNK9 inh conf inactive | Kir21 sel inactive | KCNK9 uninduced inactive
Clc1ccc(CN2CCN(c3ncnc4scc(-c5cccs5)c34)CC2)cc1	KCNK9 inh -13, KCNQ1 block 7 | KCNK9 inh conf 34.5% | Kir21 sel inactive | KCNK9 uninduced inactive
CCc1ccc(CN(C)CC(=O)Nc2ccc3c(c2)CCC3)cc1	none | KCNK9 inh conf inactive | Kir21 sel inactive | KCNK9 uninduced inactive
Cc1ccc(OCC(=O)NNC(=S)NC(=O)C2CC2)c(C)c1	none
c1ccc(COc2cccc(CNCc3cccnc3)c2)cc1	none
Cc1ccc(N(CC(=O)NCCc2ccccc2)C(=O)CCC(=O)Nc2cc(C)ccn2)cc1	none
Cc1nn(-c2ccc(Cl)cc2)c(=O)c2ccccc12	none
O=C1C(Cl)=C(NC2CCCCC2)C(=O)N1Cc1ccccc1	none | KCNK9 inh conf inactive | Kir21 sel inactive | KCNK9 uninduced inactive
Clc1ccc(OCCCN2CCc3ccccc3C2)c(Br)c1	none
CNC(=O)COc1ncnc2scc(-c3ccc(F)cc3)c12	none
O=C(c1ccc2c(c1)OCO2)C1CCCN(Cc2c(F)ccc(F)c2F)C1 (stereo not given)	none | KCNK9 inh conf inactive | Kir21 sel inactive | KCNK9 uninduced inactive
Brc1ccc(Oc2ncc(CN3CCN(c4ccccc4)CC3)s2)cc1	none | KCNK9 inh conf inactive | Kir21 sel inactive | KCNK9 uninduced inactive
Cc1ccc2nc(NCC(=O)NN)nc(-c3ccccc3)c2c1	none | KCNK9 inh conf inactive | Kir21 sel inactive | KCNK9 uninduced inactive
CCOC(=O)c1c(-c2ccc(-c3ccccc3)cc2)csc1NC(=O)C1C2CCC(O2)C1C(=O)O (stereo not given)	none | KCNK9 inh conf inactive | Kir21 sel inactive | KCNK9 uninduced inactive
COc1ccc(C2=NN(C(=O)c3ccccc3)C(c3ccc(OC)c(OC)c3)C2)cc1OC (stereo not given)	none
COc1ccc(C(C)NC(=O)c2ccccc2)cc1 (stereo not given)	none
CCc1c(O)nc(SCc2ccccc2)n(C(C)CC)c1=O (stereo not given)	none
CCN(CC)CC(O)COCCC12CC3CC(CC(C3)C1)C2 (stereo not given)	none
CCN1CCN(Cc2c(O)ccc3c2O/C(=C\c2ccccc2)C3=O)CC1	none
C=CCOc1ccc(CN(C)Cc2nc3cc(C(F)(F)F)ccc3c(=O)[nH]2)cc1	none | KCNK9 inh conf inactive | Kir21 sel inactive | KCNK9 uninduced inactive
NC(=O)C1CCN(C(=O)c2ccc3c(=O)n(Cc4ccco4)c(SCc4ccc([N+](=O)[O-])cc4)nc3c2)CC1	none
CN(C(=O)COC(=O)CN1C(=O)C2CC=CCC2C1=O)c1ccccc1 (stereo not given)	none
Cn1c(C(=O)N2CCN(c3cccc(C(F)(F)F)c3)CC2)cc2sccc21	none | KCNK9 inh conf inactive | Kir21 sel inactive | KCNK9 uninduced inactive
COC(=O)c1ccccc1NC(=O)CCC(=O)N1CC(C)Oc2ccc(C)cc21 (stereo not given)	none | KCNK9 inh conf inactive | Kir21 sel inactive | KCNK9 uninduced inactive
CC(C)C(=O)N1CCN(c2ccccc2NC(=O)c2ccc(C#N)cc2F)CC1	none | KCNK9 inh conf inactive | Kir21 sel inactive | KCNK9 uninduced inactive
OC(CNc1nc(-c2cccnc2)nc2ccccc12)c1ccccc1 (stereo not given)	none
Cc1ccc(NC(=O)COC(=O)c2csc3c2CCC(C)C3)cc1S(=O)(=O)N1CCCCC1 (stereo not given)	KCNK9 inh -9.2 | KCNK9 inh conf 32% | Kir21 sel inactive | KCNK9 uninduced inactive
Cc1cc(CN(C)C)c(O)c(C2(C)CCCCC2)c1	none
CCCCCCCCCCCCCCCC(=O)OC(CC(=O)O)C[N+](C)(C)C (stereo not given)	none (no result: KCNQ1 act, KCNK9 inh, KCNQ1 block, hERG rescue, Kir21 block)
CCc1nc(SCC(=O)Nc2ccc(F)cc2F)c2c(=O)n(C)c(=O)n(C)c2n1	none
CCNC(=O)CSC1=N/C(=C\c2ccc(O)c(OCC)c2)C(=O)N1c1ccc(OC(F)F)cc1	none
C/C(=N\NC(=S)NCCc1ccccc1)c1ccc(Cl)cc1Cl	none | KCNK9 inh conf inactive | Kir21 sel inactive | KCNK9 uninduced inactive
O=C(O)C1CCCCC1C(=O)Nc1ccc(F)cc1F (stereo not given)	none
